Bioassay records as filed in PubChem.
M5 antag: human M5 muscarinic receptor antagonists, primary screen, CHO cells, Fluo-8 calcium fluorescence; 0.59% of 360,000 active; inhibition, % at 3 µM; CHO-hM5 cells, ACh EC80; Muscarinic acetylcholine receptor M5 (Homo sapiens), P08912; AID 624040, 2012;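 active = inhibition above a per-plate cutoff, the mean of that plate's test compounds plus 3 SD, cut at about 27% in these data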;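 note: 0% = acetylcholine EC80 with DMSO and 100% = DMSO without agonist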
Target sequence (P08912 whole entry, looked up): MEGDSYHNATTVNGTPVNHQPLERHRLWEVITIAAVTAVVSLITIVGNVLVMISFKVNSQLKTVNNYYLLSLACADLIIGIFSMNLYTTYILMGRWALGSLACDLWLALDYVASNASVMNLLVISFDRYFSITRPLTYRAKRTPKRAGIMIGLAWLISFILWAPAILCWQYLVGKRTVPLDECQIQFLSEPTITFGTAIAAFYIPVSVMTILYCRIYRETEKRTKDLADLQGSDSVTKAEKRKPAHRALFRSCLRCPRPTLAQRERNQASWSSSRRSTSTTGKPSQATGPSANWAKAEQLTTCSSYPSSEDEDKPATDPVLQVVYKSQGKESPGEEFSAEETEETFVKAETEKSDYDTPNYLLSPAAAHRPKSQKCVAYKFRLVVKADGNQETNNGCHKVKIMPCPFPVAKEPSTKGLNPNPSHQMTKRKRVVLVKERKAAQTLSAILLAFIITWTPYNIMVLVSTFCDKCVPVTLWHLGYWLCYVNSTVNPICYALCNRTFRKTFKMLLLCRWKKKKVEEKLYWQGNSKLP
M1 ag parental: counter-screen for M1 agonists: effect in parental CHO-K1 cells. Fluo-8 calcium fluorescence; scaled to maximal ATP response, vehicle zero. activation, % at 3 µM. 0.48% of 360,000 active; in the data active = activation above about 15%;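 note: untransfected CHO-K1 host cells lacking M1 receptor as counterscreen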
CHRM5 agonist: human M5 muscarinic receptor agonists, primary screen, CHO-K1 cells, Fluo-8 calcium fluorescence | activation, % at 3 µM | AID 624037, 2012 | CHO-K1 hM5 cells; 0% DMSO wells, 100% maximal acetylcholine response | 0.19% of 360,000 active;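 active = activation above the run's mean over test compounds plus 3 SD, cut at about 23% in these data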;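 note: signal is peak over basal fluorescence ratio across the kinetic read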
M1 PAM parental: nonselective calcium activators in parental CHO-K1 cells, primary screen, counter-screen for M1 PAM project, cell-based, Fluo-8 calcium fluorescence, full deck, 1536-well; ATP EC20; 0% at ATP EC20, 100% at ATP max; activation, % at 3 µM; 0.02% of 360,000 active;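 active = activation above the run cutoff, the mean activation of all test compounds plus 3 SD, cut at about 40% in these data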;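 note: peak over basal fluorescence ratio in a 140 s read after ATP addition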
M5 PAM: human M5 muscarinic receptor positive allosteric modulators, primary screen, CHO-K1 cells, Fluo-8 calcium fluorescence. CHO-K1 hM5, ACh EC20 PAM; 0% = ACh EC20, 100% = ACh EC100. 0.3% of 360,000 active. activation, % at 3 µM. Muscarinic acetylcholine receptor M5 (Homo sapiens), P08912;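 active = activation above the run cutoff, the mean activation of all test compounds plus 3 SD, cut at about 18% in these data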
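Probe or stimulus: acetylcholine, EC20 level; Assay system: human M5 receptor in CHO-K1 cells; Schedule: compound preincubation 140 s before EC20 acetylcholine addition; Technique: intracellular calcium via Fluo-8 fluorescence; Dosing: single-point, 3 µM nominal; Read-out basis: percent activation from peak-over-basal fluorescence ratio, scaled EC20-to-EC100 acetylcholine; Repeats: one well per compound, no replicates.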
CHO-K1 Ca antag: counter-screen for M1 antagonists: effect in parental CHO-K1 cells; AID 602250; 0.6% of 360,000 active; inhibition, % at 3 µM; ATP-induced calcium, Fluo-8 fluorescence;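 active = inhibition above a per-plate cutoff, the plate's mean sample inhibition plus 3 SD, cut at about 24% in these data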;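 note: 0% = DMSO plus EC80 ATP and 100% = DMSO alone without ATP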
* = called active by the depositor. Most compounds without a hit are left out; they make up all but 1.7% or so of the library.

SMILES	M5 antag	M1 ag parental	CHRM5 agonist	M1 PAM parental	M5 PAM	CHO-K1 Ca antag
O=C(C1CCC(CNS(=O)(=O)c2cccs2)CC1)N1CCN(c2ccc(Cl)cc2)CC1 (stereo unspecified)	7	16*	1	19	-3	-2
C#CC[N+](C)(C)CCCCCCCC	3	0	-10	7	-1	-2
O=C(COC(=O)c1cc(-c2cccc(Br)c2)nc2ccccc12)NCC1CCCO1 (stereo unspecified)	7	0	-3	-14	-1	28*
Cn1c(SCC(=O)N2CCCCCC2)nc2c([nH]c3ccccc32)c1=O	-12	1	-5	7	12	-10
O=C(Nc1cc(Cl)ccc1N1CCOCC1)c1ccc2c(c1)OCO2	-1	0	0	5	-1	-6
O=C(Nc1ccccc1)Nc1cccc(C(F)(F)F)c1	40*	11	4	-11	-17	30*
O=C(NNc1ccccn1)C(=O)NNS(=O)(=O)c1ccc(Cl)cc1	-4	0	1	10	2	-19
CCN(CC)c1ccc2c(Cl)c(Br)c(=O)oc2c1	70*	53*	28*	-7	-19	73*
CN(C)CCC(=O)N1c2ccccc2Sc2ccc(C(F)(F)F)cc21	100*	2	-23	18	-32	-3
CC(C)(CO)Nc1nc(N2CCCC2)nc(N2CCCC2)n1	-6	0	-3	5	17	0
Cc1c(NC(=O)COc2ncnc3c(Cl)cc(Cl)cc23)c(=O)n(-c2ccccc2)n1C	-12	0	1	17	3	-2
CSc1cccc(NS(=O)(=O)c2ccc3c(c2)CCN3C(C)=O)c1	22	18*	4	-29	-17	29*
Cc1ccc(S(=O)(=O)Nc2cccc(/C=C/C(=O)O)c2)cc1	-1	0	-3	-7	46*	10
Cc1cccc(OCC(=O)NCC(=O)N/N=C/c2cc(Br)ccc2OCc2ccccc2)c1	1	18*	-1	6	-3	14
C/C(=N/Oc1nc(C)cc(C)n1)c1ccc(Cl)cc1Cl	-6	0	-4	6	5	1
COc1ccc(/C=C/CN2CCC(Oc3ccc(C(=O)N4CCCCC4)cc3)CC2)cc1	35*	3	-8	2	-15	1
CCOC(=O)CN1N=C(/C=C/c2ccccc2)CCC1=O	-5	5	28*	2	2	-7
CNC(=O)C1CCN(S(=O)(=O)c2c(C)noc2/C=C/c2ccc(OC)cc2)CC1	80*	0	-5	14	-22	0
CCc1nc2c(OCc3c(C)noc3C)cccn2c1N(C=O)Cc1ccc(OC)cc1	10	-1	3	41*	11	-10
O=C1CSC(c2cccc(F)c2)N1c1c(F)cccc1F (stereo unspecified)	7	0	-12	2	-3	6
Nc1ccn(CCCNCC(c2ccccc2)c2ccccc2)c(=O)n1	4	2	-3	-3	-2	15
CCOC(=O)N1CCC(NC(=O)CCc2nc(-c3ccccc3F)no2)CC1	-11	1	-3	16	-2	-6
COc1ccccc1N1C(=O)C2C(C(=O)c3ccccc3)=NN(c3ccc(C)cc3)C2C1=O (stereo unspecified)	-10	3	8	23	14	-16
CCOC(=O)/C=c1\s/c(=C(\C#N)C(=O)NC)n(-c2ccccc2)c1=O	-12	1	-2	11	23*	3
CCOC(=O)C1=C(CC)Nc2ccccc2N/C1=N\S(=O)(=O)c1ccc2ccccc2c1	3	4	-3	20	3	-10
SMILES	M5 antag	M1 ag parental	CHRM5 agonist	M1 PAM parental	M5 PAM	CHO-K1 Ca antag
Cc1ccc2cc(C#N)c(SCC(=O)NNC(=O)Cc3ccccc3)nc2c1	5	0	-1	-16	-3	25*
COc1cc(/C=C/C(O)=C/C(=O)/C=C/c2ccc(O)cc2)ccc1O	41*	17*	48*	-10	-35	19
O=C(Nc1cccc([N+](=O)[O-])c1)Nc1ccc2c(c1)CCC2	35*	15	6	4	-14	19
CCOCCCn1c(SCC(=O)Nc2ccccc2)nc2ccccc2c1=O	9	0	2	-24	-6	35*
CN(C)CCCNC(=O)N1c2ccccc2Sc2ccccc21	100*	0	-24	12	-34	-8
CC(OC(=O)/C(C#N)=C/c1ccc(N(C)C)cc1)C(=O)N(C)c1ccccc1 (stereo unspecified)	15	16*	13	-17	-30	13
Cc1ccc2c(c1)C(=O)C(=O)N2Cc1ccc(Cl)cc1	0	4	34*	14	-3	-9
CCOC(=O)C1CCN(S(=O)(=O)c2ccc3[nH]c(=O)c(=O)[nH]c3c2)CC1	22	5	-2	15	-10	-4
CCCCCn1c(CN2CC(C)OC(C)C2)nc2c1c(=O)n(C)c(=O)n2C (stereo unspecified)	0	0	2	-8	-3	24*
C/C(N)=C(/C#N)C(=O)COC(=O)Cc1coc2ccc3ccccc3c12	6	19*	6	2	-12	3
CCNc1nc(NC(C)(C)C)nc(N2CCCCC2)n1	61*	5	-10	21	-22	-8
CCc1cccc(NS(=O)(=O)c2c(C)nc3sc(CC)nn3c2=O)c1	30*	2	-2	3	-23	1
OC(c1cc(C(F)(F)F)nc2c(C(F)(F)F)cccc12)C1CCCCN1 (stereo unspecified)	9	2	16	-3	-1	20
O=C(Cn1cccc1C(=O)c1ccccc1)NCc1ccccc1	-8	0	-4	10	10	-6
CCOC(=O)Cn1nc(C)n(-c2cccc(Cl)c2)c1=O	-5	0	6	8	19*	-7
COc1ccc(C(CCNCc2ccc(OC(C)C)cc2)C(C)C)cc1 (stereo unspecified)	13	9	-2	-13	-23	12
O=C(c1ccc(OC2CCN(C/C=C/c3ccccc3)CC2)cc1)N1CCCCC1	4	1	-6	-12	-12	0
